From ChEMBL document CHEMBL3526049 (Drug Metab Dispos, 2012)

What was measured:
Type in all cases: ADME, organism-based
[1] = Half life in MRP2 knockout Sprague-Dawley rat at 5 mg/kg, iv by LC-MS/MS analysis; parameters: dose 5 mg/kg, route intravenous; details: in vivo
Outline: (§1)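 Male Sprague-Dawley knockout rats or wild-type rats matched for age and weight, with femoral artery and vein cannulas. Crossover design: sulfasalazine 5 mg/kg iv bolus (water, pH 9–10) on day 0, then 20 mg/kg oral gavage (0.5% carboxymethyl cellulose in PBS, pH 7.4) on day 3. Arterial plasma collected 0–24 h. Sulfasalazine and sulfapyridine measured by LC-MS/MS; noncompartmental parameters; mean ± S.D., n = 4 to 8.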

[2] = Clearance in BCRP knockout Sprague-Dawley rat at 5 mg/kg, iv by LC-MS/MS analysis; parameters: dose 5 mg/kg, route intravenous; details: in vivo
Outline: (§2)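 Male Sprague-Dawley knockout or age/weight-matched wild-type rats with femoral artery and vein cannulas. Crossover design: day 0 i.v. bolus 5 mg/kg sulfasalazine in water at pH 9–10, then day 3 gavage 20 mg/kg in 0.5% carboxymethyl cellulose/PBS pH 7.4. Arterial plasma was sampled to 24 h. Sulfasalazine and sulfapyridine were measured by LC-MS/MS (1–5000 ng/ml). Parameters are noncompartmental; n = 4–8, mean ± S.D.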

[3] = Tmax in wild-type Sprague-Dawley rat at 20 mg/kg, po by LC-MS/MS analysis; parameters: dose 20 mg/kg, route oral; details: in vivo
Outline: (§3)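 Male Sprague-Dawley rats (knockout or wild type, matched for age and weight) with femoral artery and vein cannulas, recovered ≥2 days. In an i.v./oral crossover with a 3-day washout, sulfasalazine was given by oral gavage at 20 mg/kg in 0.5% carboxymethyl cellulose/PBS pH 7.4. Arterial plasma was sampled 0–24 h and analysed by LC-MS/MS (1–5000 ng/ml). Noncompartmental analysis; n = 4 to 8.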

[4] = Volume of distribution at steady state in MRP2-deficient Wistar rat at 5 mg/kg, iv by LC-MS/MS analysis; parameters: dose 5 mg/kg, route intravenous; details: in vivo, read-out: Vdss
Outline: (§4)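 Male Wistar wild-type rats and Mrp2-deficient TR⁻ rats with femoral artery and vein cannulas. Sulfasalazine given as an iv bolus (5 mg/kg, water at pH 9–10) and by oral gavage, each followed by arterial plasma sampling over 24 h. Sulfasalazine and sulfapyridine measured by LC-MS/MS; noncompartmental parameters; mean ± S.D., n = 3.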

[5] = Cmax in BCRP knockout Sprague-Dawley rat at 20 mg/kg, po by LC-MS/MS analysis; parameters: dose 20 mg/kg, route oral; details: in vivo; outline: as §2
[6] = Tmax in MRP2-deficient Wistar rat at 5 mg/kg, po by LC-MS/MS analysis; parameters: dose 5 mg/kg, route oral; details: in vivo
[7] = AUC (infinity) in MDR1A knockout Sprague-Dawley rat at 5 mg/kg, iv by LC-MS/MS analysis; parameters: time infinity, dose 5 mg/kg, route intravenous; details: plasma; outline: as §2
[8] = AUC (infinity) in MRP2-deficient Wistar rat at 5 mg/kg, iv by LC-MS/MS analysis; parameters: dose 5 mg/kg, route intravenous, time infinity; details: plasma
Outline: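 Male Wistar wild-type or Mrp2-deficient TR⁻ rats with femoral artery and vein cannulas. Sulfasalazine was given as a 5 mg/kg i.v. bolus and as a 20 mg/kg oral dose. Arterial plasma was sampled to 24 h and analysed for parent and sulfapyridine by LC-MS/MS. Noncompartmental parameters; n = 3, mean ± S.D.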

[9] = AUC (infinity) in wild-type Wistar rat at 5 mg/kg, po by LC-MS/MS analysis; parameters: time infinity, dose 5 mg/kg, route oral; details: plasma
[10] = Half life in MRP2-deficient Wistar rat at 5 mg/kg, iv by LC-MS/MS analysis; parameters: dose 5 mg/kg, route intravenous; details: in vivo; outline: as §4
[11] = Volume of distribution at steady state in MDR1A knockout Sprague-Dawley rat at 5 mg/kg, iv by LC-MS/MS analysis; parameters: dose 5 mg/kg, route intravenous; details: in vivo, read-out: Vdss; outline: as §1
[12] = AUC (infinity) in wild-type Sprague-Dawley rat at 20 mg/kg, po by LC-MS/MS analysis; parameters: time infinity, dose 20 mg/kg, route oral; details: plasma; outline: as §2
[13] = AUC (infinity) in MRP2 knockout Sprague-Dawley rat at 5 mg/kg, iv by LC-MS/MS analysis; parameters: time infinity, dose 5 mg/kg, route intravenous; details: plasma; outline: as §2
[14] = Oral bioavailability in BCRP knockout […]; details: in vivo
[15] = AUC (infinity) in BCRP knockout Sprague-Dawley rat at 20 mg/kg, po by LC-MS/MS analysis; parameters: time infinity, dose 20 mg/kg, route oral; details: plasma; outline: as §2
[16] = Half life in MDR1A knockout Sprague-Dawley rat at 5 mg/kg, iv by LC-MS/MS analysis; parameters: dose 5 mg/kg, route intravenous; details: in vivo; outline: as §1
[17] = Cmax in MRP2 knockout Sprague-Dawley rat at 20 mg/kg, po by LC-MS/MS analysis; parameters: dose 20 mg/kg, route oral; details: in vivo; outline: as §2
[18] = Tmax in BCRP knockout Sprague-Dawley rat at 20 mg/kg, po by LC-MS/MS analysis; parameters: dose 20 mg/kg, route oral; details: in vivo; outline: as §3

Which results are given for `O=C(O)c1cc(/N=N/c2ccc(S(=O)(=O)Nc3ccccn3)cc2)ccc1O` [SULFASALAZINE]?
half-life [1]: 258 min; clearance [2]: 7.8 mL/min/kg; Tmax [3]: 15 min; Vd [4]: 0.839 L/kg; Cmax [5]: 3870 ng/mL; Tmax [6]: 15 min; AUC(0-inf) [7]: 6260 ng·h/mL; AUC(0-inf) [8]: 7730 ng·h/mL; AUC(0-inf) [9]: 1810 ng·h/mL; half-life [10]: 240 min; Vd [11]: 0.285 L/kg; AUC(0-inf) [12]: 562 ng·h/mL; AUC(0-inf) [13]: 4320 ng·h/mL; bioavailability [14]: 37%; AUC(0-inf) [15]: 13100 ng·h/mL; half-life [16]: 60 min; Cmax [17]: 320 ng/mL; Tmax [18]: 36 min
